Key:
[1] = system: mice; test: Plasma counterregulatory hormones; assay type: in vivo, mouse; conditions: NCD-WT mice; acute insulin for 30 minutes; n = 7; Figure 2B,C
[2] = system: NCD-WT mice; test: Liver glycogen content in NCD-WT mice; assay type: in vivo, mouse
[3] = system: GSK-3β; test: Immunoblotting of GSK-3β in liver; assay type: in vivo, mouse; conditions: liver of fasted NCD-WT and DIO-WT mice; immunoblot; n = 4; Figure 9A,B
[4] = system: IR, IRS-1, mTOR, AKT; test: Immunoblotting of phosphorylation signals in primary hepatocytes; assay type: cell-based, mouse; conditions: cultured hepatocytes; immunoblot; n = 3; Figure 6A–D
[5] = system: PI3-kinase; test: PI-3-kinase activity in anti-p85 immunoprecipitates of hepatocytes; assay type: cell-based, mouse; conditions: CST 100 nM for 1 hour, insulin 10 nM for 10 minutes, Figure 6E
Outline: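 Mouse hepatocytes were left untreated or exposed to CST (100 nM, 1 hr) or insulin (10 nM, 10 min), then lysed. Anti-p85 immunoprecipitates were washed and assayed with phosphatidylinositol substrate and γ-32P-ATP. Labelled lipids were extracted, mixed with reference lipids and separated by TLC (CHCl3–MeOH–H2O–NH4OH (25%), 45:35:8.5:1.5). PI3P was detected by autoradiography.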

[6] = system: CST-KO mice; test: Liver glycogen content in NCD-CST-KO mice; assay type: in vivo, mouse; conditions: fed state, insulin 30 min, Figure 4B

Question: With insulin as the substance, how does the “effect on plasma noradrenaline and adrenaline levels” value [1] read?
Answer: Its value is “raised plasma noradrenaline and adrenaline levels only in the fasted state”.

Question: And the “effect on liver glycogen level” value ([2]; fasted NCD-WT mice, insulin 30 minutes, CST 2 μg/g body weight acute (1 hour) and chronic (10–15 days), Figure 1A,C,D)?
Answer: Its value is “restored glycogen level”.

Question: And the “fold increase in hepatic glycogen content” value ([2]; fasted lean mice, CST or insulin alone)?
Answer: Its value is “> fivefold”.

Question: And the “effect on GSK-3β Ser9 phosphorylation” value [3]?
Answer: The value was “increased GSK-3β Ser9 phosphorylation”.

Question: What about the “effect on tyrosine phosphorylation of IR and IRS-1” value [4] of the same substance?
Answer: The value was “stimulated tyrosine phosphorylation”.

Question: And the “effect on PI3-kinase activity (PI3P formation)” value [5]?
Answer: The value was “stimulated PI3-kinase activity”.

Question: And the “effect on hepatic glycogen content” value [6]?
Answer: The value was “failed to increase”.
